Laboratory results published in ChEMBL document CHEMBL1773052, “3-Trifluoromethylquinoxaline N,N'-dioxides as anti-trypanosomatid agents. Identification of optimal anti-T. cruzi agents and mechanism of action studies” (J Med Chem, 2011).
Active and inactive are the calls of the source. No cut-off for these calls is given here.

What was measured:
Trypanosoma cruzi [1] = assay: Antitrypanosomal activity against Trypanosoma cruzi Y epimastigotes assessed as cell death at 25 uM after 2 days by MTT assay relative to control; format: functional
Outline: (§1)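 Epimastigotes of each strain taken in exponential growth in BHI-tryptose with 5% FBS, 1 mL per well. Compounds added from DMSO and kept 2 days at 28 °C. Cells washed twice and resuspended in PBS-glucose (5.5 mM), then given 0.4 mg/mL MTT for 4 h at 28 °C. Lysis in SDS-isopropanol, OD read. Triplicate wells, six growth controls. PCyt taken against control, corrected for medium-only wells.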

Trypanosoma cruzi [2] = assay: Antitrypanosomal activity against Trypanosoma cruzi CL Brener clone epimastigotes assessed as cell death after 2 days by MTT assay; format: functional; settings: 48 h, read-out: ID50 (the source's name)
Outline: (§2)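 Parasites in exponential growth, in BHI-tryptose + 5% FBS for T. cruzi or RPMI + 5% FBS for L. braziliensis, 28 °C, 24-well plates. Compounds in DMSO; miltefosine in ethanol. 2-day exposure, two PBS-glucose (5.5 mM) washes, then MTT 0.4 mg/mL for 4 h at 28 °C. SDS-isopropanol lysis, OD read. Triplicates, six growth controls.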

Trypanosoma cruzi [3] = assay: Antitrypanosomal activity against Trypanosoma cruzi Colombiana epimastigotes assessed as cell death at 25 uM after 2 days by MTT assay relative to control; format: functional; outline: as §1
Trypanosoma cruzi [4] = assay: Antitrypanosomal activity against Trypanosoma cruzi CL Brener clone epimastigotes assessed as cell death at 25 uM after 2 days by MTT assay relative to control; format: functional; outline: as §1
Leishmania braziliensis = assay: Antileishmanial activity against Leishmania braziliensis MHOM/BR/00/LTB300 promastigotes assessed as cell death after 2 days by MTT assay; format: functional; settings: MHOM/BR/00/LTB300, 48 h, read-out: ID50 (the source's name); outline: as §2
Trypanosoma cruzi [5] = assay: Antitrypanosomal activity against Trypanosoma cruzi Y epimastigotes assessed as cell death after 2 days by MTT assay; format: functional; settings: 48 h, read-out: ID50 (the source's name); outline: as §2
Trypanosoma cruzi [6] = assay: Antitrypanosomal activity against Trypanosoma cruzi Tulahuen 2 epimastigotes assessed as growth inhibition at 25 uM after 5 days relative to control; format: functional; settings: Tulahuen 2, 120 h, read-out: GI
Outline: (§3)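 Epimastigotes grown axenically at 28 °C in BHI-tryptose + 5% FBS; a 10-day stationary culture was inoculated to 1 × 10⁶ cells/mL. Drug added from DMSO stock, final DMSO ≤0.4%, vehicle control. A600 read daily. PGI on day 5 corrects for day-0 absorbance, relative to control. […] Three independent experiments.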

Trypanosoma cruzi [7] = assay: Antitrypanosomal activity against Trypanosoma cruzi Tulahuen 2 epimastigotes assessed as growth inhibition after 5 days; format: functional; settings: Tulahuen 2, 120 h, read-out: ID50; outline: as §3
Trypanosoma cruzi [8] = assay: Antitrypanosomal activity against Trypanosoma cruzi CL Brener clone infected in BALB/c mouse assessed as reduction of microbial antibody level at 10 mg/kg/day, po after 90 days by Wilconxon test; format: functional, organism-based
Outline: (§4)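 Male BALB/c or Swiss albino mice, 30 days old, SPF, infected ip with 10³ blood trypomastigotes (CL Brener or Y). Oral dosing in PBS for 10 days. Controls: 10 mice on PBS; treated groups of 8. Tail-vein parasitemia weekly for 60 days, mortality recorded. Anti-T. cruzi antibodies measured by ELISA, run twice, at 30 and 60 or 90 days post-infection.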

Trypanosoma cruzi [9] = assay: Inhibition of mitochondrial dehydrogenase activity in Trypanosoma cruzi Y epimastigotes at 20 uM up to 120 mins by MTT assay
Outline: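 Y-strain epimastigotes, 10⁶ per well in 500 μL medium, treated with 20 μM compound at 28 °C, untreated wells as time-matched controls. At each time point cells counted, then MTT (50 μL of 5 mg/mL in PBS) added for 4 h. Stopped with acidic isopropanol, A570 read. Activity given as percent of untreated control.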

Trypanosoma cruzi [10] = assay: Antitrypanosomal activity against Trypanosoma cruzi CL Brener clone infected in BALB/c mouse assessed as reduction of parasitemia level at 10 mg/kg/day, po by ELISA; format: functional, organism-based; outline: as §4
Salmonella typhimurium [11] = assay: Mutagenic activity in Salmonella Typhimurium TA98 assessed as number of revertants at 0.05 to 4 ug/plate by Ames test in absence of S9 fraction; format: toxicity, organism-based; settings: salmonella enterica subsp. enterica serovar typhimurium
Outline: (§5)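 Direct plate incubation with S. typhimurium TA98 on minimal glucose agar. Toxicity to the strain tested first; doses run in triplicate from DMSO solutions, DMSO as negative control. Metabolic activation with 500 μL Aroclor-treated mouse liver S9. Positive controls: 4-nitro-o-phenylenediamine 20.0 μg/plate without S9; 2-aminofluorene 10.0 μg/plate with S9. Revertants counted manually; mutagenic if ≥2-fold the negative control at two consecutive doses.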

Trypanosoma cruzi [12] = assay: Antitrypanosomal activity against Trypanosoma cruzi CL Brener clone infected in BALB/c mouse assessed as reduction of microbial antibody level at 10 mg/kg/day, po after 30 days by Wilconxon test; format: functional, organism-based; outline: as §4
Trypanosoma cruzi [13] = assay: Antitrypanosomal activity against Trypanosoma cruzi CL Brener clone trypomastigotes in parasite infected BALB/c mouse blood assessed as parasite lysis at 250 ug/ml after 24 hrs relative to control; format: functional
Outline: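 Blood from BALB/c mice 7 days post-infection, taken by cardiac puncture into 3.8% sodium citrate (7:3). Compounds dissolved in DMSO, diluted in PBS to 100 or 250 μg/mL. 10 μL mixed with 100 μL infected blood (~10⁶ parasites/mL), in triplicate. Shaken 10 min at RT, held 4 °C for 24 h. Parasites counted by microscopy; gentian violet 250 μg/mL as standard.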

Trypanosoma cruzi [14] = assay: Antitrypanosomal activity against Trypanosoma cruzi Y infected in Swiss albino mouse assessed as reduction of parasitemia level at 10 mg/kg/day, po by ELISA; format: functional, organism-based; outline: as §4
[15] = Selectivity index, ratio of ID50 for mouse J774 cells to ID50 for Trypanosoma cruzi Tulahuen 2 epimastigotes; format: toxicity, cell-based; settings: J774 cells versus Trypanosoma cruzi Tulahuen 2 epimastigotes, read-out: Selectivity Index
Trypanosoma cruzi [16] = assay: Antitrypanosomal activity against Trypanosoma cruzi CL Brener clone infected in BALB/c mouse assessed as increase of mouse survival days at 10 mg/kg/day, po relative to control; format: functional
[17] = Cytotoxicity against mouse J774 cells; format: cell-based; settings: read-out: ID50 (the source's name)
Salmonella typhimurium [18] = assay: Mutagenic activity in Salmonella Typhimurium TA98 assessed as number of revertants at 0.05 to 4 ug/plate by Ames test in presence of S9 fraction; format: toxicity, organism-based; settings: salmonella enterica subsp. enterica serovar typhimurium; outline: as §5
Trypanosoma cruzi [19] = assay: Antitrypanosomal activity against Trypanosoma cruzi Y infected in Swiss albino mouse assessed as increase of mouse survival days at 10 mg/kg/day, po relative to control; format: functional
Salmonella typhimurium [20] = assay: Mutagenic activity in Salmonella Typhimurium TA98 assessed as number of revertants at 0.2 to 15 ug/plate by Ames test in absence of S9 fraction; format: toxicity, organism-based; settings: salmonella enterica subsp. enterica serovar typhimurium; outline: as §5
Salmonella typhimurium [21] = assay: Mutagenic activity in Salmonella Typhimurium TA98 assessed as number of revertants at 0.2 to 15 ug/plate by Ames test in presence of S9 fraction; format: toxicity, organism-based; settings: salmonella enterica subsp. enterica serovar typhimurium; outline: as §5
Trypanosoma cruzi [22] = assay: Antitrypanosomal activity against Trypanosoma cruzi CL Brener clone infected in BALB/c mouse assessed as increase of mouse survival days at 50 mg/kg/day, po relative to control; format: functional
Trypanosoma cruzi [23] = assay: Antitrypanosomal activity against Trypanosoma cruzi CL Brener clone infected in Swiss albino mouse assessed as increase of mouse survival days at 50 mg/kg/day, po relative to control; format: functional
Trypanosoma cruzi [24] = assay: Antitrypanosomal activity against Trypanosoma cruzi Y infected in Swiss albino mouse assessed as increase of mouse survival days at 50 mg/kg/day, po relative to control; format: functional
Trypanosoma cruzi [25] = assay: Antitrypanosomal activity against Trypanosoma cruzi Y infected in Swiss albino mouse assessed as reduction of microbial antibody level at 50 mg/kg/day, po by Wilconxon test; format: functional, organism-based; outline: as §4
Trypanosoma cruzi [26] = assay: Antitrypanosomal activity against Trypanosoma cruzi CL Brener clone infected in BALB/c mouse assessed as reduction of microbial antibody level at 50 mg/kg/day, po after 90 days by Wilconxon test; format: functional, organism-based; outline: as §4

For `CCOC(=O)c1c(-c2ccccc2)[n+]([O-])c2cc(Cl)c(Cl)cc2[n+]1[O-]`, the Activity (Trypanosoma cruzi [1]) was 100%, the IC50 (Trypanosoma cruzi [2]) was 16.4 µM and the Activity (Trypanosoma cruzi [3]) was 100%. It also gave an Activity (Trypanosoma cruzi [4]) of 94%, an IC50 (Leishmania braziliensis) of 3 µM and an IC50 (Trypanosoma cruzi [5]) of 7.1 µM. The inhibition of growth at 25 µM (Trypanosoma cruzi [6]) was 99% and the IC50 (Trypanosoma cruzi [7]) was 11.3 µM.

Compound `COC(=O)c1c(C)[n+]([O-])c2ccccc2[n+]1[O-]` has an Activity (Trypanosoma cruzi [1]) of 0%, an Activity (Trypanosoma cruzi [3]) of 60% and an Activity (Trypanosoma cruzi [4]) of 59%. It also gave an IC50 (Leishmania braziliensis) of over 50 µM and an inhibition of growth at 25 µM (Trypanosoma cruzi [6]) of 24%.

In the case of `CC(=O)c1c(C(F)(F)F)[n+]([O-])c2cc(F)c(F)cc2[n+]1[O-]`, the Activity (Trypanosoma cruzi [8]) is reported as “Active”, the inhibition (Trypanosoma cruzi [9]) is reported as “Active” and the Activity (Trypanosoma cruzi [10]) is reported as “Active”. The Activity (Salmonella typhimurium [11]) was “Toxic”, the Activity (Trypanosoma cruzi [12]) was “Active” and the Activity (Trypanosoma cruzi [13]) was 80%. The Activity (Trypanosoma cruzi [14]) was “inactive”, the selectivity ratio [15] was 27.2 and the survival at 10 mg/kg/day (Trypanosoma cruzi [16]) was 100%. The CC50 [17] was 10.6 µM, the inhibition of growth at 25 µM (Trypanosoma cruzi [6]) was 100% and the Activity (Salmonella typhimurium [18]) was “Toxic”. For the same compound, the survival at 10 mg/kg/day (Trypanosoma cruzi [19]) was 62.5% and the IC50 (Trypanosoma cruzi [7]) was 0.39 µM.

For `CC(=O)c1c(C)[n+]([O-])c2cc(F)c(F)cc2[n+]1[O-]`, the Activity (Salmonella typhimurium [20]) was “Toxic”, the Activity (Salmonella typhimurium [21]) was “Toxic” and the inhibition of growth at 25 µM (Trypanosoma cruzi [6]) was 100%. It also gave an IC50 (Trypanosoma cruzi [7]) of 0.4 µM.

In the case of `O=C(c1ccccc1)c1c(C(F)(F)F)[n+]([O-])c2ccccc2[n+]1[O-]`, the inhibition (Trypanosoma cruzi [9]) is reported as “Active”, the Activity (Trypanosoma cruzi [1]) is reported as 100% and the IC50 (Trypanosoma cruzi [2]) is reported as 3.1 µM. The Activity (Trypanosoma cruzi [3]) was 100%, the Activity (Trypanosoma cruzi [4]) was 97% and the IC50 (Leishmania braziliensis) was 1 µM. It also gave an IC50 (Trypanosoma cruzi [5]) of 4 µM, an inhibition of growth at 25 µM (Trypanosoma cruzi [6]) of 100% and an IC50 (Trypanosoma cruzi [7]) of 0.9 µM.

Work on `O=C(Cn1ccnc1[N+](=O)[O-])NCc1ccccc1` [BENZNIDAZOLE] yielded a survival at 50 mg/kg/day (Trypanosoma cruzi [22]) of 75%, a survival at 50 mg/kg/day (Trypanosoma cruzi [23]) of 100% and a survival at 50 mg/kg/day (Trypanosoma cruzi [24]) of 87.5%. The Activity (Trypanosoma cruzi [25]) was “Active” and the Activity (Trypanosoma cruzi [26]) was “inactive”.
